Columns and labels:
[1] = biological target: T1, Adrenergic receptor alpha-1 (Rattus norvegicus) (UniProt P15823+P23944+P43140); assay: Binding affinity for Alpha-1 adrenergic receptor in rat aorta determined by block of norepinephrine induced contraction of rat aorta; assay type: tissue-based
[2] = biological target: 5-hydroxytryptamine receptor 4 (Rattus norvegicus) (UniProt Q62758); assay: Antagonistic activity by ability to block serotonin induced relaxation (mediated by activation of 5-hydroxytryptamine 4 receptor) in carbamylcholine (10e-6 M) contracted esophagus at a concentration of 10e-6 M.; assay type: functional, tissue-based
5-hydroxytryptamine receptor 4 (Rattus norvegicus), sequence (Q62758 whole entry): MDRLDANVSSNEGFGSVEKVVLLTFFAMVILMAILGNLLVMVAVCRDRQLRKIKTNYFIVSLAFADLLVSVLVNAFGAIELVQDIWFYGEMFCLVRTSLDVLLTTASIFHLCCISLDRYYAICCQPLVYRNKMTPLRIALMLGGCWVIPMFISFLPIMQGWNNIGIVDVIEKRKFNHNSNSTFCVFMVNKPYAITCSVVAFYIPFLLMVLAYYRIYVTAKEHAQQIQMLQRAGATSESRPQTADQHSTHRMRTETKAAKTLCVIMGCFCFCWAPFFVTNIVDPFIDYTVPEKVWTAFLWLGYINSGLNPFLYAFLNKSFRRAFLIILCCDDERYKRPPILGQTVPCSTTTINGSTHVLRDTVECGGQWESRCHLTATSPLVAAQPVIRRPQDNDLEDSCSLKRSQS
Summary of the method: (§1)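 Isolated rat esophagus precontracted with carbamylcholine (10^-6 M). Tissue was challenged with serotonin (1 µM) in the presence of the antagonist at a given concentration or of vehicle. Relaxation was recorded as % relaxation to 10^-6 M 5-HT, given as mean ± SEM with the number of determinations.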

[3] = biological target: T1, Adrenergic receptor alpha-1 (Rattus norvegicus); assay: Affinity for the alpha-1 adrenergic receptor determined by the displacement of [3H]prazosin from rat whole brain tissue.; assay type: tissue-based
[4] = biological target: 5-hydroxytryptamine receptor 4 (Rattus norvegicus) (UniProt Q62758); assay: Antagonistic activity by ability to block serotonin induced relaxation (mediated by activation of 5-hydroxytryptamine 4 receptor) in carbamylcholine (10e-6 M) contracted esophagus at a concentration of 10e-7 M.; assay type: functional, tissue-based; summary of the method: as §1
[5] = biological target: 5-hydroxytryptamine receptor 4 (Rattus norvegicus) (UniProt Q62758); assay: Antagonistic activity evaluated by ability to block serotonin induced relaxation via 5-hydroxytryptamine 4 receptor) in carbamylcholine (10e-6 M) contracted esophagus at a concentration of 0.1 mg/kg (p.o.); assay type: functional, organism-based; set-up: dose 0.1 mg/kg
Summary of the method: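 Rats were dosed with the antagonist by oral gavage. Esophagus was removed 3 h after dosing and challenged ex vivo with serotonin. Read-out was % relaxation of the carbamylcholine-contracted tissue to 10^-6 M 5-HT, given as mean ± SEM with the number of determinations.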

[6] = biological target: 5-hydroxytryptamine receptor 4 (Rattus norvegicus) (UniProt Q62758); assay: Antagonistic activity evaluated by ability to block serotonin induced relaxation (mediated by activation of 5-hydroxytryptamine 4 receptor) in carbamylcholine (10e-6 M) contracted esophagus at a concentration of 10e-8 M.; assay type: functional, tissue-based; summary of the method: as §1
[7] = biological target: 5-hydroxytryptamine receptor 4 (Rattus norvegicus) (UniProt Q62758); assay: Antagonistic activity evaluated by ability to block serotonin induced relaxation (via 5-hydroxytryptamine 4 receptor) in carbamylcholine (10e-6 M) contracted esophagus at a concentration of 3*10e-8 M.; assay type: functional
Summary of the method: (§2)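 Isolated rat esophagus precontracted with carbamylcholine (10^-6 M), then challenged with serotonin (1 μM) in the presence of antagonist at the stated concentration or vehicle. Read-out is % relaxation to serotonin, given as mean ± SEM with the number of determinations.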

[8] = biological target: Serotonin 2 (5-HT2) receptor (Rattus norvegicus) (UniProt P30994+P08909+P14842); assay: Binding affinity against 5-hydroxytryptamine 2 receptor in serotonin-induced contraction of the rat aorta; assay type: tissue-based
Serotonin 2 (5-HT2) receptor (Rattus norvegicus), sequence (P08909 whole entry, looked up): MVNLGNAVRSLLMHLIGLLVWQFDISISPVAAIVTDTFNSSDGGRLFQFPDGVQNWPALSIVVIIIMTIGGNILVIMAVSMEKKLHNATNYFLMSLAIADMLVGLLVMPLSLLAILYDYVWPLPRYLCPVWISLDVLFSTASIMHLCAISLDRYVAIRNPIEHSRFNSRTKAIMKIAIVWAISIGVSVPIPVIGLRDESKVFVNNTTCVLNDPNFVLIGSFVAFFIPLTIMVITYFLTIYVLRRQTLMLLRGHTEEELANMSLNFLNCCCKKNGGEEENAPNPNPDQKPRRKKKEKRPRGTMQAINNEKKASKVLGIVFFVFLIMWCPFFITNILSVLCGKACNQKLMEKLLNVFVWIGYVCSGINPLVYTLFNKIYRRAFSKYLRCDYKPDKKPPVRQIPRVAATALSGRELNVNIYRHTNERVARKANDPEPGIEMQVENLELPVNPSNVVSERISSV
Serotonin 2 (5-HT2) receptor (Rattus norvegicus), sequence (P14842 whole entry, looked up): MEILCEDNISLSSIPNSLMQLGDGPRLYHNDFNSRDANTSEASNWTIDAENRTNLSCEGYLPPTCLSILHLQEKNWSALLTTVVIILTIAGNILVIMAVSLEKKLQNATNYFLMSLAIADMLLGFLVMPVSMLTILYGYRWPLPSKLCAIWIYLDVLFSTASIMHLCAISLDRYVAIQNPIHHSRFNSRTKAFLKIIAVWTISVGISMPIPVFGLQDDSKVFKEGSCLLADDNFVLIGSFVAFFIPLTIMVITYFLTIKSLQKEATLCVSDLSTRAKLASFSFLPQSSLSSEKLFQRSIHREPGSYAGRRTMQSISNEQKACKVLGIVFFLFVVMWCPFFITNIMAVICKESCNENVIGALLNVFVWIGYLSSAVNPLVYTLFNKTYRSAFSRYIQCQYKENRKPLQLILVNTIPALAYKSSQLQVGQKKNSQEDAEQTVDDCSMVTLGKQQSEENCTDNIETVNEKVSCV
Serotonin 2 (5-HT2) receptor (Rattus norvegicus), sequence (P30994 whole entry, looked up): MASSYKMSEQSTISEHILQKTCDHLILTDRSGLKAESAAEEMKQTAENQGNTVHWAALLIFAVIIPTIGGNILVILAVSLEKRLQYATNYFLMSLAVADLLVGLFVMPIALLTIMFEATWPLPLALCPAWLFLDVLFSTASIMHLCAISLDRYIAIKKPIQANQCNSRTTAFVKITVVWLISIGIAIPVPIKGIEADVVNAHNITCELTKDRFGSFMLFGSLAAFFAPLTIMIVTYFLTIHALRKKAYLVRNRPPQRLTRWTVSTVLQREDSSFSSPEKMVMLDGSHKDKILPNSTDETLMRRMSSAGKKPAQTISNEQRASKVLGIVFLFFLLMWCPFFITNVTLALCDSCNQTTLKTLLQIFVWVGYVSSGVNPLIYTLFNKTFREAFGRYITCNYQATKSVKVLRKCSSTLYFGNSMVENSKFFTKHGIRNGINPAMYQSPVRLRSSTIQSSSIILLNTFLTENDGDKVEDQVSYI

[9] = biological target: 5-hydroxytryptamine receptor 4 (Rattus norvegicus) (UniProt Q62758); assay: Antagonistic activity evaluated by ability to block serotonin induced relaxation (mediated by activation of 5-hydroxytryptamine 4 receptor) in carbamylcholine (10e-6 M) contracted esophagus at a concentration of 10e-5 M.; assay type: functional, tissue-based; summary of the method: as §1
[10] = biological target: Serotonin 3 (5-HT3) receptor (Homo sapiens) (UniProt P46098+A5X5Y0+O95264+Q70Z44+Q8WXA8); assay: The compound was tested for binding affinity against 5-hydroxytryptamine 3 receptor in guinea pig ileum.; assay type: tissue-based; conditions: Cavia porcellus, target entry is the homologue from another species
[11] = biological target: 5-hydroxytryptamine receptor 4 (Rattus norvegicus) (UniProt Q62758); assay: Antagonistic activity of compound was evaluated by ability to block serotonin induced relaxation (mediated by activation of 5-hydroxytryptamine 4 receptor) in carbamylcholine (10e-6 M) contracted esophagus at a concentration of 10e-7 M.; assay type: functional; summary of the method: as §2

SMILES: CC(C)n1nc(C(=O)NC2CCN(CCc3ccccc3)CC2)c2ccccc21
- pKb [1]: 7.68
- Relaxation [2]: 1.3%

SMILES: CCC(C)n1c(=O)n(C(=O)NC2CC3CCC(C2)N3C)c2ccccc21 (stereo not drawn)
- Relaxation [2]: 8.8%

SMILES: CC(C)n1cc(C(=O)NC2CC3CCC(C2)N3C)c2ccccc21 (stereo not drawn)
- Relaxation [2]: 25.3%

SMILES: CC(C)n1nc(C(=O)NC2CCN(CCNS(C)(=O)=O)CC2)c2ccccc21
- pKb [1]: < 5
- pKi [3]: < 4
- Relaxation [4]: 16%
- Relaxation [2]: 6.8%

SMILES: CCN(CC)CCNC(=O)c1nn(C(C)C)c2ccccc12
- Relaxation [2]: 26.8%

SMILES: CCCCC(=O)NC1CCN(CCNC(=O)c2nn(C(C)C)c3ccccc23)CC1
- Relaxation [5]: 38%
- Relaxation [6]: 51%
- Relaxation [4]: 25.6%

SMILES: CC(C)n1nc(C(=O)NCCN2CCC(NC(=O)Cc3ccccc3)CC2)c2ccccc21
- Relaxation [5]: 39%
- Relaxation [4]: 23.7%
- Relaxation [2]: 5.6%

SMILES: CCCn1c(=O)n(C(=O)NC2CC3CCC(C2)N3C)c2ccccc21 (stereo not drawn)
- Relaxation [7]: 30.7%
- Relaxation [2]: 4.3%

SMILES: CC(C)n1nc(C(=O)NCCN2CCC(NC(=O)C(C)(C)C)CC2)c2ccccc21
- Relaxation [7]: 35%
- Relaxation [5]: 30%
- Relaxation [6]: 50.5%
- Relaxation [4]: 7.8%
- Relaxation [2]: 3.3%

SMILES: CC(=O)NC1CCN(CCNC(=O)c2nn(C(C)C)c3ccccc23)CC1
- Relaxation [7]: 33.5%
- Relaxation [5]: 19.1%
- pKi [3]: < 4
- Relaxation [6]: 51.3%
- Relaxation [2]: 6.8%

SMILES: CC(C)n1nc(C(=O)NC2CCN(CCCc3ccccc3)CC2)c2ccccc21
- pKb [1]: 5.8
- Relaxation [2]: 3.7%

SMILES: CN1C2CCC1CC(NC(=O)c1c[nH]c3ccccc13)C2 (stereo not drawn)
- Relaxation [2]: 60%

SMILES: CC(C)n1nc(C(=O)NCCN2CCC(NC(=O)Nc3ccc(F)cc3)CC2)c2ccccc21
- Relaxation [5]: 45.5%
- Relaxation [4]: 44.8%
- Relaxation [2]: 6.3%

SMILES: CC(C)n1nc(C(=O)NC2CCN(CCCOc3ccc(F)cc3)CC2)c2ccccc21
- pKb [1]: 6.7
- pKb [8]: 6.8
- Relaxation [7]: 36%
- pKi [3]: 7.69
- Relaxation [4]: 15.7%
- Relaxation [2]: 7.5%

SMILES: CC(C)n1nc(C(=O)NCCN2CCN(C(=O)c3ccccc3)CC2)c2ccccc21
- Relaxation [2]: 19.8%

SMILES: CC(C)n1nc(C(=O)NCCN2CCC(NC(=O)c3ccccc3)CC2)c2ccccc21
- Relaxation [5]: 50%
- Relaxation [6]: 34.3%
- Relaxation [4]: 14.7%
- Relaxation [2]: 2%

SMILES: CN1C2CCC1CC(NC(=O)c1cn(C)c3ccccc13)C2 (stereo not drawn)
- Relaxation [2]: 47.3%

SMILES: CCCn1cc(C(=O)NC2CC3CCC(C2)N3C)c2ccccc21 (stereo not drawn)
- Relaxation [2]: 34.3%

SMILES: CN1C2CCC1CC(NC(=O)c1cccc3ccccc13)C2 (stereo not drawn)
- Relaxation [9]: 76.5%

SMILES: CN1[C@@H]2CC[C@H]1C[C@@H](OC(=O)c1c[nH]c3ccccc13)C2
- Relaxation [9]: 26.4%
- Relaxation [2]: 33.9%

SMILES: CC(C)n1nc(C(=O)NC2CCN(CCNC(=O)c3ccccc3)CC2)c2ccccc21
- pKb [1]: 5.8
- pKi [3]: 6.62
- Relaxation [4]: 28%
- Relaxation [2]: 6%

SMILES: CC(C)n1nc(C(=O)NCCN2CCC(NC(=O)NCc3ccccc3)CC2)c2ccccc21
- Relaxation [5]: 30%
- Relaxation [2]: 3.3%

SMILES: CN1[C@@H]2CC[C@H]1C[C@@H](NC(=O)c1cc(Cl)cc3c1OC(C)(C)C3)C2
- Relaxation [9]: 22.2%
- pKb [10]: 8.78
- Relaxation [2]: 37%

SMILES: CN1C2CCC1CC(NC(=O)n1c(=O)n(C)c3ccccc31)C2 (stereo not drawn)
- Relaxation [2]: 7.3%

SMILES: CC(C)n1nc(C(=O)NC2CC3CCC(C2)N3C)c2ccccc21 (stereo not drawn)
- Relaxation [11]: 9%
- Relaxation [6]: 43.2%
- Relaxation [2]: 8%

SMILES: CC(C)n1c(=O)n(C(=O)NC2CCN(C)CC2)c2ccccc21
- Relaxation [4]: 40.8%
- Relaxation [2]: 7.5%

SMILES: CCC(=O)NC1CCN(CCNC(=O)c2nn(C(C)C)c3ccccc23)CC1
- Relaxation [5]: 36%
- Relaxation [4]: 11.3%

SMILES: CC(C)n1nc(C(=O)NC2CCN(CCCCCc3ccccc3)CC2)c2ccccc21
- Relaxation [2]: 43.7%

SMILES: CC(C)n1nc(C(=O)NC2CC3CCC(C2)N3CCCOc2ccc(F)cc2)c2ccccc21 (stereo not drawn)
- Relaxation [4]: 22.2%
- Relaxation [2]: 17.7%

SMILES: CC(C)n1nc(C(=O)NCCN2CCCCC2)c2ccccc21
- Relaxation [9]: 6.6%
- pKb [10]: 5.8
- pKb [1]: 4.9
- pKb [8]: < 5
- Relaxation [5]: 38%
- pKi [3]: 4.8
- Relaxation [4]: 22%

SMILES: CC(C)n1nc(C(=O)NC2CCN(Cc3ccccc3)CC2)c2ccccc21
- pKb [1]: < 5
- pKb [8]: 5.5
- Relaxation [7]: 23.3%
- pKi [3]: < 4
- Relaxation [6]: 38.5%
- Relaxation [4]: 24.5%
- Relaxation [2]: 3.85%

From ChEMBL document CHEMBL1131384, “Synthesis and structure-activity relationships of potent and orally active 5-HT4 receptor antagonists: indazole and benzimidazolone derivatives” (J Med Chem, 1998)
